Laboratory results published in ChEMBL document CHEMBL3272224, “Synthesis and hypotensive activity of N-alkyl-N"-cyano-N'-pyridylguanidines” (J Med Chem, 1978).
Active and inactive are the calls of the source. The calls are words filed in the database; no cut-off is given here.

Legend:
Rattus norvegicus [1] = test: Hypotensive activity in po dosed spontaneously hypertensive Wistar-Okamoto rat assessed as dose required to cause 30 mmHg fall of blood pressure administered for 5 days; type: functional; details: 120 h, read-out: MED
Canis familiaris [2] = test: Hypotensive activity in conscious renal hypertensive dog assessed as time required for persistence of hypotensive effect at 0.1 mg/kg, po measured for 8 hrs; type: functional, Canis lupus familiaris
Summary of the method: (§1)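 Conscious renal hypertensive dogs received single oral doses in soft gelatin capsules, three per dose. Indirect standing blood pressure was read before dosing and hourly to 8 h. Duration (h) was the time the pressure stayed 15 mmHg or more below the initial value, which was taken as persistence of the hypotensive effect.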

Rattus norvegicus [3] = test: Hypotensive activity in spontaneously hypertensive Wistar-Okamoto rat assessed as time required for persistence of hypotensive effect at 0.01 mg/kg, po; type: functional
Summary of the method: (§2)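 SHR (Wistar-Okamoto), five per dose, were given an oral dose in 0.5% carboxymethylcellulose. Indirect cuff pressure in restrained conscious rats was read before dosing and at 2, 4, 6, 8, 12 and 24 h. Duration (h) was scored while pressure remained 15 mmHg or more below the initial reading.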

Rattus norvegicus [4] = test: Hypotensive activity in spontaneously hypertensive Wistar-Okamoto rat assessed as time required for persistence of hypotensive effect at 0.05 mg/kg, po; type: functional; summary of the method: as §2
Felis catus = species on record: Felis catus; test: Hypotensive activity in decerebrated cat; type: functional, organism-based
Canis familiaris [5] = test: Hypotensive activity in conscious renal hypertensive dog assessed as maximum change in mean blood pressure at 0.1 mg/kg, po measured for 8 hrs relative to control; type: functional, Canis lupus familiaris
Summary of the method: (§3)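 Renal hypertensive dogs, conscious, dosed orally in soft gelatin capsules, three dogs per dose. Mean blood pressure was taken indirectly with an Arteriosonde, standing animals in a semi-insonorized room, just before dosing and then hourly for 8 h. Maximum change was measured after a single administration and given as mean ± error.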

Canis familiaris [6] = test: Hypotensive activity in conscious renal hypertensive dog assessed as maximum change in mean blood pressure at 0.05 mg/kg, po measured for 8 hrs relative to control; type: functional, Canis lupus familiaris; summary of the method: as §3
Rattus norvegicus [7] = test: Hypotensive activity in spontaneously hypertensive Wistar-Okamoto rat assessed as maximum change in mean blood pressure at 0.01 mg/kg, po relative to control; type: functional
Summary of the method: (§4)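 Spontaneously hypertensive Wistar-Okamoto rats, five per dose, received compound orally, dissolved or suspended in 0.5% carboxymethylcellulose. Blood pressure was measured indirectly by tail cuff in restrained conscious rats before dosing and at 2, 4, 6, 8, 12 and 24 h. Maximum change was measured after a single administration and given as mean ± error.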

Rattus norvegicus [8] = test: Hypotensive activity in spontaneously hypertensive Wistar-Okamoto rat assessed as time required for persistence of hypotensive effect at 0.1 mg/kg, po; type: functional; summary of the method: as §2
Rattus norvegicus [9] = test: Hypotensive activity in spontaneously hypertensive Wistar-Okamoto rat assessed as maximum change in mean blood pressure at 0.1 mg/kg, po relative to control; type: functional; summary of the method: as §4
Rattus norvegicus [10] = test: Hypotensive activity in spontaneously hypertensive Wistar-Okamoto rat assessed as maximum change in mean blood pressure at 0.05 mg/kg, po relative to control; type: functional; summary of the method: as §4
Canis familiaris [11] = test: Hypotensive activity in conscious renal hypertensive dog assessed as time required for persistence of hypotensive effect at 0.05 mg/kg, po measured for 8 hrs; type: functional, Canis lupus familiaris; summary of the method: as §1
Rattus norvegicus [12] = test: Hypotensive activity in po dosed spontaneously hypertensive Wistar-Okamoto rat relative to guancydine; type: functional
Rattus norvegicus [13] = test: Toxicity in rat assessed as change in cardiac noradrenaline level at 0.1 mg/kg; type: organism-based, Heart; parameters: dose 0.1 mg/kg; details: in vivo
Summary of the method: (§5)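 Rats were given single or repeated (5 days) administration, and cardiac noradrenaline levels were measured.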

Rattus norvegicus [14] = species on record: Rattus norvegicus; test: Toxicity in rat assessed as effect on contraction of nictitating membranes by preganglionic stimulation; type: organism-based, Nictitating membrane; details: in vivo
[15] = Toxicity in po dosed Sprague-Dawley rat assessed as mortality after 7 days; type: organism-based; details: in vivo
[16] = Toxicity in po dosed mouse assessed as mortality after 7 days; details: in vivo
Canis familiaris [17] = test: Hypotensive activity in conscious renal hypertensive dog assessed as time required for persistence of hypotensive effect at 0.25 mg/kg, po measured for 8 hrs; type: functional, Canis lupus familiaris; summary of the method: as §1
Canis familiaris [18] = test: Hypotensive activity in conscious renal hypertensive dog assessed as maximum change in mean blood pressure at 0.25 mg/kg, po measured for 8 hrs relative to control; type: functional, Canis lupus familiaris; summary of the method: as §3
Rattus norvegicus [19] = test: Toxicity in rat assessed as change in cardiac noradrenaline level at 0.1 mg/kg for 5 days; type: organism-based, Heart; parameters: dose 0.1 mg/kg; details: in vivo, 120 h; summary of the method: as §5
Canis familiaris [20] = test: Hypotensive activity in conscious renal hypertensive dog assessed as maximum change in mean blood pressure at 0.5 mg/kg, po measured for 8 hrs relative to control; type: functional, Canis lupus familiaris; summary of the method: as §3
Rattus norvegicus [21] = test: Hypotensive activity in spontaneously hypertensive Wistar-Okamoto rat assessed as time required for persistence of hypotensive effect at 0.25 mg/kg, po; type: functional; summary of the method: as §2
Rattus norvegicus [22] = test: Hypotensive activity in spontaneously hypertensive Wistar-Okamoto rat assessed as maximum change in mean blood pressure at 0.5 mg/kg, po relative to control; type: functional; summary of the method: as §4
Rattus norvegicus [23] = test: Hypotensive activity in po dosed spontaneously hypertensive Wistar-Okamoto rat relative to hydralazine; type: functional
Canis familiaris [24] = test: Hypotensive activity in conscious renal hypertensive dog assessed as time required for persistence of hypotensive effect at 2 mg/kg, po measured for 8 hrs; type: functional, Canis lupus familiaris; summary of the method: as §1
Canis familiaris [25] = test: Hypotensive activity in conscious renal hypertensive dog assessed as time required for persistence of hypotensive effect at 0.5 mg/kg, po measured for 8 hrs; type: functional, Canis lupus familiaris; summary of the method: as §1
Rattus norvegicus [26] = test: Hypotensive activity in spontaneously hypertensive Wistar-Okamoto rat assessed as time required for persistence of hypotensive effect at 0.5 mg/kg, po; type: functional; summary of the method: as §2
Canis familiaris [27] = test: Hypotensive activity in conscious renal hypertensive dog assessed as maximum change in mean blood pressure at 2 mg/kg, po measured for 8 hrs relative to control; type: functional, Canis lupus familiaris; summary of the method: as §3
Rattus norvegicus [28] = test: Hypotensive activity in spontaneously hypertensive Wistar-Okamoto rat assessed as maximum change in mean blood pressure at 0.25 mg/kg, po relative to control; type: functional; summary of the method: as §4
Rattus norvegicus [29] = test: Hypotensive activity in spontaneously hypertensive Wistar-Okamoto rat assessed as time required for persistence of hypotensive effect at 2.5 mg/kg, po; type: functional; summary of the method: as §2
Rattus norvegicus [30] = test: Hypotensive activity in spontaneously hypertensive Wistar-Okamoto rat assessed as time required for persistence of hypotensive effect at 1 mg/kg, po; type: functional; summary of the method: as §2
Canis familiaris [31] = test: Hypotensive activity in conscious renal hypertensive dog assessed as time required for persistence of hypotensive effect at 1 mg/kg, po measured for 8 hrs; type: functional, Canis lupus familiaris; summary of the method: as §1
Rattus norvegicus [32] = test: Hypotensive activity in spontaneously hypertensive Wistar-Okamoto rat assessed as maximum change in mean blood pressure at 2.5 mg/kg, po relative to control; type: functional; summary of the method: as §4
Rattus norvegicus [33] = test: Hypotensive activity in spontaneously hypertensive Wistar-Okamoto rat assessed as maximum change in mean blood pressure at 1 mg/kg, po relative to control; type: functional; summary of the method: as §4
Canis familiaris [34] = test: Hypotensive activity in conscious renal hypertensive dog assessed as maximum change in mean blood pressure at 1 mg/kg, po measured for 8 hrs relative to control; type: functional, Canis lupus familiaris; summary of the method: as §3

SMILES	minimal effective dose (Rattus norvegicus [1]) [mg/kg]	Time (Canis familiaris [2]) [h]	Time (Rattus norvegicus [3]) [h]	Time (Rattus norvegicus [4]) [h]	Activity (Felis catus)	Activity (Canis familiaris [5]) [mmHg]	Activity (Canis familiaris [6]) [mmHg]	Activity (Rattus norvegicus [7]) [mmHg]	Time (Rattus norvegicus [8]) [h]	Activity (Rattus norvegicus [9]) [mmHg]	Activity (Rattus norvegicus [10]) [mmHg]	Time (Canis familiaris [11]) [h]	fold change (FC) (Rattus norvegicus [12])	Activity (Rattus norvegicus [14])	LD50 at 168 h [15] [mg/kg]	LD50 at 168 h [16] [mg/kg]	Activity (Canis familiaris [20]) [mmHg]	Time (Canis familiaris [25]) [h]	further results
CCC(C)(C)/N=C(\NC#N)Nc1cccnc1	0.1	>6	2	4	Active	-69	-41	-27	4	>-100	-72	4	100						
CC(C)(C)/N=C(/NC#N)Nc1cccnc1	0.1	4	4	6	Active	-45	-25	-26	>8	-72	-37	2	100	Non-toxic	278	> 1000			Activity (Rattus norvegicus [13]): Non-toxic; Time (Canis familiaris [17]): 6 h; Activity (Canis familiaris [18]): -62 mmHg; Activity (Rattus norvegicus [19]): Non-toxic
CC(=O)N(/C(=N\C#N)Nc1cccnc1)C(C)(C)C.O	0.1				Active				4	-30				Non-toxic	615	> 1000	-22	2	Time (Rattus norvegicus [21]): 4 h; Activity (Rattus norvegicus [22]): -86 mmHg; fold change (FC) (Rattus norvegicus [23]): 2; Time (Canis familiaris [24]): 8 h; Time (Rattus norvegicus [26]): >8 h; Activity (Canis familiaris [27]): -75 mmHg; Activity (Rattus norvegicus [28]): -64 mmHg
NNc1nncc2ccccc12 [HYDRALAZINE]															107		-21	2	Time (Rattus norvegicus [29]): >8 h; Time (Rattus norvegicus [30]): 4 h; Time (Canis familiaris [31]): 6 h; Activity (Rattus norvegicus [32]): -64 mmHg; Activity (Rattus norvegicus [33]): -36 mmHg; Activity (Canis familiaris [34]): -42 mmHg
